ChEMBL document CHEMBL3085712, “Protein tyrosine phosphatase 1B (PTP1B) inhibitors from Morinda citrifolia (Noni) and their insulin mimetic activity” (J Nat Prod, 2013)
pIC50: −log10 of the molar value. Blank lines part the entries; values can stand above or below the molecule they belong to.

Columns and labels:
[1] = molecular target: T1, Tyrosine-protein phosphatase non-receptor type 1 (Homo sapiens, UniProt P18031); assay: Inhibition of PTP1B (unknown origin) assessed as p-nitrophenol release from pNPP substrate after 30 mins by spectrophotometry; conditions: for pIC50: read-out: IC50
T1 sequence (P18031 whole entry): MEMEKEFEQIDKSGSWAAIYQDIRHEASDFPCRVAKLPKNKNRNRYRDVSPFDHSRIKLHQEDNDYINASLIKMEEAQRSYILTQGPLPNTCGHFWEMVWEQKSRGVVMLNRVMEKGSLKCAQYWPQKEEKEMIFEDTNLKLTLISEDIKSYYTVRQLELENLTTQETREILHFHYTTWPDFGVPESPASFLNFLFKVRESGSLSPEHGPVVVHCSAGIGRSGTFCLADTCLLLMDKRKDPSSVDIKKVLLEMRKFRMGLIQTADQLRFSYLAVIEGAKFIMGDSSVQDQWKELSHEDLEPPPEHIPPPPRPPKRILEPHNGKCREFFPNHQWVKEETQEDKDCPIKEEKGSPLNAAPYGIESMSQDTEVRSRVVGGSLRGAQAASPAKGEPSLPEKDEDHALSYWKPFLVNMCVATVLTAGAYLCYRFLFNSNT
Procedure, shortened: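 Commercial PTP1B (0.05–0.1 μg) was incubated with 4 mM p-NPP in 50 mM citrate pH 6.0, 1 mM DTT, 0.1 M NaCl and 1 mM EDTA at 37 °C for 30 min. IC50 came from a seven-concentration curve; triplicates, mean ± SD.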

[2] = tested on: 3T3-L1; assay: Increase in 2-NBDG uptake in mouse 3T3L1 cells after 30 mins by fluorescence spectrophotometry; format: functional, cell-based
Procedure, shortened: (§1)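 Mouse 3T3-L1 preadipocytes were differentiated with insulin, IBMX, dexamethasone, rosiglitazone and 10% FBS, then used 7 days after induction at 3 × 10^4 cells/well. Cells were starved 3 h in low-glucose serum-free DMEM, treated 30 min, then given 50 μM 2-NBDG for 1 h (90 min total). After lysis in 0.1 M K3PO4/1% Triton X-100, fluorescence was read at ex 450/em 535 nm; fold versus DMSO; triplicates, mean ± SD.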

[3] = tested on: 3T3-L1; assay: Increase in 2-NBDG uptake in mouse 3T3L1 cells at 400 ug/ml after 30 mins by fluorescence spectrophotometry relative to DMSO-treated control; format: functional; procedure, shortened: as §1

pIC50 [1]: 4.66
SMILES: Oc1ccc([C@H]2OC[C@H]3[C@@H]2CO[C@H]3c2ccc(O)c(O)c2)cc1O
Activity [2]: Dose-dependent effect
fold change (FC) ([3]; in the assay text read “at 20 uM” for “at 400 ug/ml”): 1.52

pIC50 [1]: < 4.52
SMILES: Oc1ccc([C@@H]2OC[C@@H]3[C@H]2CO[C@H]3c2ccc(O)c(O)c2)cc1O

pIC50 [1]: < 4.52
SMILES: O=C(O)/C=C/c1ccc2c(c1)O[C@@H](CO)[C@@H](c1ccc(O)c(O)c1)O2

pIC50 [1]: < 4.52
SMILES: COc1cc([C@H]2Oc3ccc(/C=C/C(=O)O)cc3O[C@@H]2CO)ccc1O

pIC50 [1]: 4.71
SMILES: COc1cc([C@H]2Oc3ccc(C(=O)O)cc3O[C@@H]2CO)ccc1O

IC50 [1]: Not Active
SMILES: O=C1O[C@@H](c2ccc(O)c(O)c2)[C@@H]2CO[C@@H](c3ccc(O)c(O)c3)[C@H]12

SMILES: COc1cc([C@H]2OC[C@H]3[C@@H]2CO[C@@H]3c2cc(OC)c(OC)c(OC)c2)cc(OC)c1OC
pIC50 [1]: 4.77
Activity [2]: Dose-dependent effect
fold change (FC) [3]: 1.45

pIC50 [1]: < 4.52
SMILES: O=C(O)/C=C/c1ccc2c(c1)O[C@@H](CO)[C@H](c1ccc(O)c(O)c1)O2 (relative stereo)

pIC50 [1]: < 4.52
SMILES: COc1cc([C@H]2Oc3ccc(CCCO)cc3O[C@@H]2CO)ccc1O (relative stereo)

IC50 [1]: Not Active
SMILES: O=C1O[C@@H](c2ccc(O)c(O)c2)[C@H](CO)/C1=C\c1ccc(O)c(O)c1 (relative stereo)

pIC50 [1]: 4.73
SMILES: COc1cc([C@@H]2OC[C@H]3[C@@H]2CO[C@H]3c2ccc(O)c(OC)c2)ccc1O [(-)-PINORESINOL]

IC50 [1]: Not Active
SMILES: O=C/C=C/c1ccc2c(c1)O[C@@H](CO)[C@H](c1ccc(O)c(O)c1)O2 [AMERICANIN A]

SMILES: CN(CCOc1ccc(CC2SC(=O)NC2=O)cc1)c1ccccn1 (configuration not stated) [ROSIGLITAZONE]
fold change (FC) [3]: 1.7

pIC50 [1]: 4.82
SMILES: COc1cc([C@H]2OC[C@H]3[C@@H]2CO[C@@H]3c2cc(OC)c(O)c(OC)c2)cc(OC)c1O [SYRINGARESINOL]
Activity [2]: Dose-dependent effect
fold change (FC) [3]: 1.46

SMILES: C[C@H]1[C@H](C)CC[C@]2(C(=O)O)CC[C@]3(C)C(=CC[C@@H]4[C@@]5(C)CC[C@H](O)C(C)(C)[C@@H]5CC[C@]43C)[C@H]12 [URSOLIC ACID]
Activity [2]: Dose-dependent effect
fold change (FC) [3]: 1.82
